Assay outcomes (PubChem)
Compounds with a hit are over-represented: about 2.5% of the library has one in this group of screens.
Glyco luc inh: N-linked glycosylation inhibition; 0.23% of 360,000 active; D54 ERlucT glycosylation luciferase reporter, 24 h; percent of 100 nM tunicamycin response; reporter increase, % at 12.5 µM; AID 588692;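 active means mean luciferase reporter signal, scaled so untreated is 0 and the glycosylation-blocking control 100, at or above a set limit in every replicate; inconclusive means mean reaches the limit but not every replicate does; inactive means mean below the limit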;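 further: luciferase carries N-glycosylation sites so blocking glycosylation raises the light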
Env fusion inh: HIV envelope-mediated fusion inhibition; inhibition, % at 12.3 µM; HeLa-JRFL Env/CEM21 cell fusion, luciferase; 1.1% of 360,000 active;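 active means mean replicate inhibition score of at least 50 and every replicate individually at or above 50; inconclusive means only one of the two criteria met; inactive means mean below 50 and not all replicates reaching 50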
PAX8 reporter: PAX8 transcriptional activity inhibition | 1.2% of 360,000 active | AID 652154 | RMG-I TPO-luciferase reporter, SteadyGlo, 24 h | inhibition, % at 12.6 µM;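 active means mean replicate inhibition at least 60% with every replicate also reaching 60%; inconclusive means only one of the two criteria is met; inactive means mean below 60% and not all replicates reaching 60%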;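 further: luciferase light reporting Pax8 driven TPO promoter activity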
FN deposit inh: fibronectin deposition inhibition. AH1F fibroblasts, Alexa488-fibronectin deposition fluorescence, overnight. inhibition, % at 12.6 µM. 0.086% of 350,000 active. AID 743247;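 active means mean inhibition across replicates of 30% or more, regardless of how many single replicates reach that level; inconclusive means mean under 30% yet at least half of replicates reach 30%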
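Schedule: 1 h cell adhesion before compound, then overnight fibronectin incubation; test system: AH1F fibroblast monolayer depositing Alexa488-labelled fibronectin into matrix; quantity: 10000 AH1F cells per well; probe or stimulus: fluorescent fibronectin at 24 nM final; signal: fluorescence, ex 485 nm, em 525 nm; evaluation: percent inhibition as loss of matrix-bound fibronectin fluorescence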
EWS-Fli block: inhibitors of EWS/Fli oncoprotein transcriptional activity | inhibition, % at 12.6 µM | AID 651661 | A673 NR0B1-luciferase reporter, viability-normalised | 0.67% of 350,000 active;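 active means mean inhibition of at least 50% after viability correction, with every replicate also passing that limit; inconclusive means mean reaches 50% but only one of two replicates passes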;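 further: firefly luciferase signal divided by Alamar Blue viability fluorescence both relative to DMSO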
AF4-AF9 inh: MLL-AF4/AF9 protein interaction inhibition; inhibition, % at 10 µM; AlphaScreen, biotin-AF4 peptide binding to FLAG-AF9; 0.47% of 350,000 active;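 active means every replicate reaching a set inhibition limit, whatever the replicate mean, cut at about 25% in these data; inconclusive means mean inhibition reaches that limit but some replicates miss it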
Target sequence (P42568 whole entry, looked up): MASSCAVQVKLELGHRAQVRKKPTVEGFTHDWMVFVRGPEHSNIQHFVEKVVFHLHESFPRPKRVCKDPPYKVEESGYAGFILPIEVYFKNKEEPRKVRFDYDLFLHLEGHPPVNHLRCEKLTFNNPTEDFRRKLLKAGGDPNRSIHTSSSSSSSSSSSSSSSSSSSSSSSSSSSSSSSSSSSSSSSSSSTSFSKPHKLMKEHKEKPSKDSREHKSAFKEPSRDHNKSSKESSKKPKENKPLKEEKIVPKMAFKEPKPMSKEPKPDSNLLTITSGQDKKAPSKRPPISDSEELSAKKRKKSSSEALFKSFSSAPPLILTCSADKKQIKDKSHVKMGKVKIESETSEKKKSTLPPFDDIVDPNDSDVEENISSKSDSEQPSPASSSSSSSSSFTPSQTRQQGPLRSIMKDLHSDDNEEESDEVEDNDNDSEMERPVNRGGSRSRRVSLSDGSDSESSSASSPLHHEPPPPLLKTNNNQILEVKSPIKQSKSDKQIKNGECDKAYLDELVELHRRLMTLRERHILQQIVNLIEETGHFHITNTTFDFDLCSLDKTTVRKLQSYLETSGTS
Hits are given with their value; - = inactive; ? = inconclusive; . = no result given; [ ] = dose if it differs, or a comment.

SMILES	Glyco luc inh	Env fusion inh	PAX8 reporter	FN deposit inh	EWS-Fli block	AF4-AF9 inh
Cc1cccc(C(=O)O/N=C(\N)c2ccccn2)c1	-	-	84	-	77	-
COc1cc(C(=O)O/N=C(\N)c2ccccn2)cc(OC)c1OC	-	-	-	-	-	-
CS(=O)(=O)c1ccc(Sc2nc3ccccc3s2)c([N+](=O)[O-])c1	40.0	.	.	.	.	.
CC(C)c1cccc(NC(=O)C[C@H]2CC[C@H]3[C@@H](COc4ccc(NC(=O)NCc5ccccc5)cc4C(=O)N3C)O2)c1	.	.	64	-	-	-
CC(C)NC(=O)N(C)C[C@@H]1OCCCC[C@H](C)Oc2ccc(NC(=O)Nc3ccc(C(F)(F)F)cc3)cc2C(=O)N([C@@H](C)CO)C[C@H]1C	.	?	63	-	-	-
C[C@@H]1CN([C@@H](C)CO)C(=O)c2cc(-c3ccccc3)cnc2O[C@@H]1CN(C)C(=O)Cc1cccnc1	.	-	.	-	-	-
Nc1ccc(S(=O)(=O)c2ccccc2)nc1	-	-	-	-	-	-
COC(=O)[C@]1(C)N[C@H](CN(C)S(=O)(=O)c2ccc(-c3ccccc3)cc2)[C@@H]2C(=O)N(Cc3ccccc3)C(=O)[C@@H]21	-	81	-	-	-	-
COCC(=O)N(C)C[C@H]1Oc2cc(C3=CCCC3)ccc2S(=O)(=O)N([C@H](C)CO)C[C@H]1C	.	-	-	.	-	-
COc1ccc(NC(=O)N(C)C[C@@H]2Oc3ccc(NS(C)(=O)=O)cc3CC(=O)N([C@H](C)CO)C[C@@H]2C)cc1	.	-	-	-	-	-
NC1=NC[C@H](c2ccccc2)N1CCc1cc(C(F)(F)F)cc(C(F)(F)F)c1	-	-	-	-	61	-
CO[C@@H]1CN(C)C(=O)c2ccc(NC(=O)C3CC3)cc2OC[C@H](C)N(C(=O)C2CCCCC2)C[C@H]1C	.	-	.	-	-	-
COc1cccc(C(=O)Nc2ccc3c(c2)C(=O)N(C)[C@H]2CC[C@H](CC(=O)NCC4CC4)O[C@@H]2CO3)c1	.	-	-	-	-	-
Cc1cccc([C@@H]2[C@@H]3C(=O)N(Cc4ccccc4)C(=O)[C@@H]3[C@]3(CC(C)C)C(=O)N(c4cccc(Cl)c4)C(=O)N23)c1	-	55	-	-	-	-
Cc1c(C(=O)OCC2CCCO2)[nH]c2c1C(=O)CC(c1ccco1)C2 (stereo not given)	-	.	.	.	.	.
C[C@H](CO)N1C[C@H](C)[C@H](CN(C)CC2CC2)Oc2ccc(N(C)C)cc2CC1=O	.	.	.	-	-	-
C[C@@H]1CN([C@@H](C)CO)C(=O)c2cc(NS(=O)(=O)c3ccc(Cl)cc3)ccc2O[C@@H](C)CCCCO[C@H]1CN(C)Cc1ccc2c(c1)OCO2	.	-	-	-	-	-
CC[C@@H](C(=O)[C@@H](C)[C@@H](O)[C@H](C)CCc1ccc(C)c(O)c1C(=O)O)[C@H]1O[C@](CC)([C@H]2CC[C@](O)(CC)[C@H](C)O2)C[C@@H]1C	-	-	104	-	-	-
Cc1ccnc(NC(=O)C(Cc2ccccc2)NC(=O)c2ccccc2)c1 (stereo not given)	25.5	.	-	-	-	-
Cc1ccc(NC(=O)Cc2cc(C(=O)O)c3ccccc3n2)c(C)c1	-	-	70	-	-	-
Cn1nc(C(=O)NNC(=O)c2cccc(Cl)c2)ccc1=O	-	-	-	-	-	-
Cc1ccc(C(=O)NNC(=O)c2cccc(Br)c2)cc1	-	-	-	-	-	-
O=C(C[C@@H]1C[C@H]2c3cc(NS(=O)(=O)c4ccc(F)cc4)ccc3O[C@H]2[C@@H](CO)O1)N1CCCCC1	.	-	-	.	-	-
O=C(NCc1cccnc1)/C(=C\c1ccc(-c2ccc(Br)cc2)o1)S(=O)(=O)c1ccccc1	-	.	-	-	59.1	-
CCC(=O)N1CC(=O)N2[C@H](CO)[C@@H](c3ccc(-c4ccccc4F)cc3)[C@@H]2C1	.	.	.	.	-	.
SMILES	Glyco luc inh	Env fusion inh	PAX8 reporter	FN deposit inh	EWS-Fli block	AF4-AF9 inh
Cc1nc(CN(C)c2ncnc3ccc(-c4ccc5c(c4)OCO5)cc23)cs1	-	-	65.8	-	-	-
O=C(c1cc(COc2ccc3ncccc3c2)on1)N1CCC[C@H]1CO	.	58.7	-	-	-	-
CN(C)CCCN(C(=O)c1ccc(S(=O)(=O)N2CCc3ccccc3C2)cc1)c1nc2ccc(F)cc2s1	?	-	-	-	57.8	-
Cc1ccc(C)c(OCC(=O)Nc2nonc2NC(=O)COc2cc(C)ccc2C)c1	-	68	-	-	.	.
O=C(NC[C@H]1CC[C@H]2[C@H](CN2Cc2cccc(Cl)c2)O1)C1CCC1	.	.	.	.	-	-
O=C(c1ccc2c(c1)OCO2)N1CCN(c2ccc(C(F)(F)F)cn2)CC1	-	.	132	-	-	-
CN(C)CCC(=O)N1C/C(=C/c2ccccc2)C(=O)/C(=C\c2ccccc2)C1	-	75	.	-	80	-
C[C@@H]1CN([C@H](C)CO)C(=O)c2cc(NC(=O)Nc3ccccc3)ccc2O[C@@H](C)CCCCO[C@@H]1CN(C)Cc1ccc(C(F)(F)F)cc1	.	58[16.7 µM]	80	-	-	.
C[C@@H]1CN([C@H](C)CO)C(=O)c2cc(NC(=O)Nc3ccc(F)cc3)ccc2O[C@@H](C)CCCCO[C@@H]1CN(C)Cc1ccc(Cl)c(Cl)c1	.	-	85	.	-	-
COCC#Cc1cnc2c(c1)C(=O)N([C@@H](C)CO)C[C@H](C)[C@@H](CN(C)C(=O)NC1CCCC1)O2	.	-	.	-	-	-
CC(C)C#Cc1ccc2c(c1)O[C@H](CN(C)CC1CC1)[C@H](C)CN([C@H](C)CO)S2(=O)=O	.	-	.	.	-	-
CO[C@H]1CN(C)C(=O)c2cc(NC(=O)c3cnccn3)ccc2OC[C@@H](C)N(C(C)=O)C[C@H]1C	.	.	-	-	-	-
Cc1ccc(N(C(=O)c2cc3ccccc3oc2=O)C2C=CS(=O)(=O)C2)cc1 (stereo not given)	-	.	77	-	-	-
CCCNC(=O)C[C@@H]1C[C@@H]2c3cc(NC(=O)Cc4ccncc4)ccc3O[C@@H]2[C@@H](CO)O1	.	93[16.7 µM]	-	-	-	.
C[C@@H]1CN([C@@H](C)CO)C(=O)c2cccc(NC(=O)Nc3ccc4c(c3)OCO4)c2O[C@@H]1CN(C)CC1CC1	.	.	-	.	-	25
O=C(Nc1ccc2c(c1)OCO2)N[C@H]1C=C[C@H](CC(=O)N2CCN(c3ccccc3)CC2)O[C@@H]1CO	.	-	-	-	-	-
CNC[C@@H]1Oc2ccc(NC(=O)NC(C)C)cc2CC(=O)N([C@@H](C)CO)C[C@H]1C	.	.	-	.	-	-
O=S(=O)(CC(CN1CCCCC1)N1CCCCC1)c1ccccc1 (stereo not given)	-	-	64	-	-	-
O=C(C[C@H]1CC[C@H](NC(=O)Nc2cc(F)ccc2F)[C@@H](CO)O1)NCc1ccncn1	.	-	-	-	-	-
COc1ccccc1/C=C/C(=O)/C=C/c1ccccc1O	39	-	-	-	-	-
CN1C(=O)c2cc(NC(=O)C3CCC3)ccc2OC[C@@H]2O[C@H](CC(=O)NCc3ccccc3F)CC[C@@H]21	.	.	-	-	.	-
Cc1cc(-c2nn(-c3ccccc3F)cc2CNCCc2cnc[nH]2)c(C)s1	-	?	-	-	-	29
